In ChEMBL document CHEMBL4725483, “Simultaneous Inhibition of SIRT2 Deacetylase and Defatty-Acylase Activities via a PROTAC Strategy” (ACS Med Chem Lett, 2020):
The source made the active and inactive calls. No cut-off for these calls is given here.

Tests used:
[1] = target: T1, NAD-dependent protein deacetylase sirtuin-1 (Homo sapiens, UniProt Q96EB6); assay: Inhibition of human SIRT1 deacetylation activity using H3K9Ac as substrate preincubated for 15 mins in presence of NAD+ followed by substrate addition by HPLC analysis
T1 sequence (Q96EB6 whole entry): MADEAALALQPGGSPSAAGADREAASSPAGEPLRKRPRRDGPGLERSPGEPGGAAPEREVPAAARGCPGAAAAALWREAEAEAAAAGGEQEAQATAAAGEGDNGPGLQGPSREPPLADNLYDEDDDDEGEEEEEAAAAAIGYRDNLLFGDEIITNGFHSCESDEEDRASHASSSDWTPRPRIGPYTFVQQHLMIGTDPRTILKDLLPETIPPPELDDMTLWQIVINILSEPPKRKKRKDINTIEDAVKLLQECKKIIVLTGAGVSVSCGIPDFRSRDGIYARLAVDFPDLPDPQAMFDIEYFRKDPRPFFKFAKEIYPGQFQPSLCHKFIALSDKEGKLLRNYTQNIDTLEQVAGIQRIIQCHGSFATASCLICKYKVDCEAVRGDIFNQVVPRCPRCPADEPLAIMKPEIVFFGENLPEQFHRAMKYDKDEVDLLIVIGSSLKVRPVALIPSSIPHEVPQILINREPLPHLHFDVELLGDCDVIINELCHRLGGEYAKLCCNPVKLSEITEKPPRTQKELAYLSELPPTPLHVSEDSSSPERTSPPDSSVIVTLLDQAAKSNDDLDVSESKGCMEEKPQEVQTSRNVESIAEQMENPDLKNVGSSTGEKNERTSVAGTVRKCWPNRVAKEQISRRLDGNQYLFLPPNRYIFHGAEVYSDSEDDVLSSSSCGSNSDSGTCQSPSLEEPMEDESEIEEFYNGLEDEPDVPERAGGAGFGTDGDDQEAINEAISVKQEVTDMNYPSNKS
Summary of the method: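 In vitro sirtuin reaction mixture with compound at a range of concentrations. Compound was preincubated with NAD+ and the enzyme before the substrate peptide was added. IC50 taken from the concentration series.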

[2] = target: T2, NAD-dependent protein deacetylase sirtuin-2 (Homo sapiens, UniProt Q8IXJ6); assay: Inhibition of human SIRT2 defatty-acylation activity using peptide substrate in presence of NAD+ by HPLC analysis
T2 sequence (Q8IXJ6 whole entry): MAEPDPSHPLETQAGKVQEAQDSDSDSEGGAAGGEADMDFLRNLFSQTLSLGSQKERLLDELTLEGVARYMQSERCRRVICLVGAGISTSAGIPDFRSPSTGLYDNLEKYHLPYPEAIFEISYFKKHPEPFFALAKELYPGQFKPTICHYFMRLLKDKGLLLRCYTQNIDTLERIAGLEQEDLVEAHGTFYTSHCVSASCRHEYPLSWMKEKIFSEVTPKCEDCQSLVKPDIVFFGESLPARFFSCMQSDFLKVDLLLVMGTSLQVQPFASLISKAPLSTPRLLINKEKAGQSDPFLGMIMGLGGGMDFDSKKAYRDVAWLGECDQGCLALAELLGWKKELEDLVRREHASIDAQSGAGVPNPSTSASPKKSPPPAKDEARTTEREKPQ

[3] = target: T3, Protein cereblon/NAD-dependent protein deacetylase sirtuin-2 (Homo sapiens) (UniProt Q8IXJ6+Q96SW2); assay: Protac activity at CRBN/SIRT2 in human MCF7 cells assessed as SIRT2 degradation at 5 to 10 uM after 48 hrs by immunoblot analysis; format: cell-based; conditions: dose microM 5-10, time 48.0 hrs
T3 sequence (Q96SW2 whole entry, looked up, one chain of several): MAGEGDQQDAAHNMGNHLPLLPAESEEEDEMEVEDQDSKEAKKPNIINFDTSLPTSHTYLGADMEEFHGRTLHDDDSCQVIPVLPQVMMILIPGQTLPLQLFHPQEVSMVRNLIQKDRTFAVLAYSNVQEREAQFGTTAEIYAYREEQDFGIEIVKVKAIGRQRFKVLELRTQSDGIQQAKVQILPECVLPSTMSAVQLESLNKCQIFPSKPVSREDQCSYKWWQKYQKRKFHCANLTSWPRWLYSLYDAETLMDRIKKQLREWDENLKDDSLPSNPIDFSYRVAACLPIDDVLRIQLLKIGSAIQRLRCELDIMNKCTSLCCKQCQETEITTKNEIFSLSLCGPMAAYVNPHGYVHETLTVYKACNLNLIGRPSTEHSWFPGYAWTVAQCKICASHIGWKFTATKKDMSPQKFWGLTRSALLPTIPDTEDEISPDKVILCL
Summary of the method: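 Cells exposed to compound at the indicated concentrations for 48 h. SIRT1, SIRT2 and SIRT3 levels were read by immunoblot.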

[4] = target: T4, Protein cereblon/NAD-dependent protein deacetylase sirtuin-3, mitochondrial (Homo sapiens) (UniProt Q9NTG7+Q96SW2); assay: Protac activity at CRBN/SIRT3 in human BT549 cells assessed as SIRT3 degradation at 5 to 10 uM after 48 hrs by immunoblot analysis; format: cell-based; conditions: BT-549, dose microM 5-10, time 48.0 hrs
T4 sequence (Q96SW2 whole entry, looked up): as the sequence (Q96SW2 whole entry, looked up, one chain of several) above
T4 sequence (Q9NTG7 whole entry, looked up): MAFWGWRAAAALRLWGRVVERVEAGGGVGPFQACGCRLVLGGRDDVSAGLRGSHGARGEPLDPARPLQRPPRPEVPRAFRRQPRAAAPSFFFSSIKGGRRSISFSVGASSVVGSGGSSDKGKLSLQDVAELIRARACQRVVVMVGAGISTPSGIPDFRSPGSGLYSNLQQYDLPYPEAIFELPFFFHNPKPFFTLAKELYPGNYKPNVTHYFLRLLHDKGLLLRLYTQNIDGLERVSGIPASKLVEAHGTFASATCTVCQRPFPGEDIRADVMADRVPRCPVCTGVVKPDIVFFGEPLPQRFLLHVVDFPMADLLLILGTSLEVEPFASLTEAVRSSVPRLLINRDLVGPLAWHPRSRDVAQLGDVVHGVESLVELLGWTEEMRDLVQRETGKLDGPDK
Summary of the method: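 MCF7 or BT-549 cells exposed to inhibitor at the indicated concentrations for 48 h; SIRT1, SIRT2 and SIRT3 levels read by immunoblot.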

[5] = target: T3, Protein cereblon/NAD-dependent protein deacetylase sirtuin-2 (Homo sapiens); assay: Protac activity at CRBN/SIRT2 in human MDA-MB-231 cells assessed as SIRT2 degradation after 48 hrs by immunoblot analysis; format: cell-based
Summary of the method: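 In MDA-MB-231 and MDA-MB-468 cells, SIRT2 was assessed by immunoblot after compound treatment.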

[6] = target: T3, Protein cereblon/NAD-dependent protein deacetylase sirtuin-2 (Homo sapiens); assay: Protac activity at CRBN/SIRT2 in human MCF7 cells assessed as SIRT2 degradation at 0.5 uM after 48 hrs by immunoblot analysis; format: cell-based
Summary of the method: (§1)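 MCF7 cells given a range of concentrations below and above 5 μM (0.5 to 50 μM) for 48 h; SIRT2 measured by immunoblot against vehicle-treated cells.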

[7] = target: T3, Protein cereblon/NAD-dependent protein deacetylase sirtuin-2 (Homo sapiens); assay: Protac activity at CRBN/SIRT2 in human MCF7 cells assessed as SIRT2 degradation at 10 uM by immunoblot analysis; format: cell-based; conditions: TDE = time-dependent effect
Summary of the method: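 MCF7 cells treated at a fixed concentration (10 or 25 μM) and harvested at several incubation times; SIRT2 level read by immunoblot.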

[8] = target: T3, Protein cereblon/NAD-dependent protein deacetylase sirtuin-2 (Homo sapiens); assay: Protac activity at CRBN/SIRT2 in human MCF7 cells assessed as SIRT2 degradation at 50 uM after 48 hrs by immunoblot analysis; format: cell-based; summary of the method: as §1
[9] = target: T3, Protein cereblon/NAD-dependent protein deacetylase sirtuin-2 (Homo sapiens); assay: Protac activity at CRBN/SIRT2 in human MCF7 cells assessed as inhibition of SIRT2 deacetylation by measuring increase in acetylated-alpha tubulin level at 5 uM measured after 12 hrs by DAPI staining based immunofluorescence microscopic analysis; format: cell-based
Summary of the method: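 MCF7 cells treated for 12 h with 5 or 10 μM, DMSO as control. Acetyl-α-tubulin (K40) was imaged by immunofluorescence, and fluorescence intensity was quantified and normalized to vehicle.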

[10] = target: T3, Protein cereblon/NAD-dependent protein deacetylase sirtuin-2 (Homo sapiens); assay: Protac activity at CRBN/SIRT2 in human HEK293T cells stably expressing flag-tagged K-Ras4a-G12V assessed as inhibition of SIRT2 defatty-acylation at 1 uM incubated for 48 hrs by immunoblot analysis; format: cell-based; conditions: HEK-293T
Summary of the method: (§2)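 HEK 293T cells stably overexpressing Flag-tagged K-Ras4a-G12V (confirmed by pan-Ras blot) were exposed to 1 μM compound for 48 h. SIRT1, SIRT2 and SIRT3 levels were then read by immunoblot.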

[11] = target: T4, Protein cereblon/NAD-dependent protein deacetylase sirtuin-3, mitochondrial (Homo sapiens); assay: Protac activity at CRBN/SIRT3 in human HEK293T cells stably expressing flag-tagged K-Ras4a-G12V assessed as inhibition of SIRT2 defatty-acylation at 1 uM incubated for 48 hrs by immunoblot analysis; format: cell-based; conditions: HEK-293T; summary of the method: as §2
MCF7 [12] = assay: Cytotoxicity against human MCF7 cells assessed as reduction in cell viability after 72 hrs; format: functional, cell-based
Summary of the method: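 Cells incubated with compound or thalidomide for 72 h; cell viability read out at the end of exposure.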

MCF7 [13] = assay: Cytotoxicity against human MCF7 cells assessed as reduction in cell viability at 1 uM after 72 hrs; format: functional, cell-based
[14] = target: T4, Protein cereblon/NAD-dependent protein deacetylase sirtuin-3, mitochondrial (Homo sapiens); assay: Protac activity at CRBN/SIRT3 in human HEK293T cells assessed as abundance ratio at 5 uM incubated for 16 hrs by TMT global proteomics assay relative to DMSO; format: cell-based; conditions: HEK-293T
Summary of the method: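 HEK 293T cells given 5 μM compound for 16 h. Global proteomics used Tandem Mass Tag labelling, and each sirtuin's abundance is given as a ratio of treated to DMSO-treated cells.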

Structure (SMILES): CCCCCCCCCCCCCC(=S)NCCCC[C@H](NC(=O)CCOCCOCCOCCOCCNc1cccc2c1C(=O)N(C1CCC(=O)NC1=O)C2=O)C(=O)Nc1ccccc1 (some centres undefined)
- IC50 [1]: 41 µM
- IC50 [2]: > 83 µM
- Activity [3]: Active
- Activity [4]: inactive
- Activity [5]: Active
- Activity [6]: Active
- Activity [7]: Tde
- Activity [8]: inactive
- Activity [9]: Active
- Activity [10]: Active
- Activity [11]: inactive
- Activity (MCF7 [12]): Active
- Activity (MCF7 [13]): inactive
- Activity [14]: inactive
